Experimental data from ChEMBL document CHEMBL1144999, “Identification of a novel, selective GABA(A) alpha5 receptor inverse agonist which enhances cognition” (J Med Chem, 2003).

Assays:
[1] = biological target: T1, Gamma-aminobutyric acid receptor subunit alpha-5 (Homo sapiens) (UniProt P31644); test: Binding selectivity for human gamma-aminobutyric-acid A receptor alpha-5 over GABA A alpha1,alpha2 and alpha-3 receptors
T1 sequence (whole entry): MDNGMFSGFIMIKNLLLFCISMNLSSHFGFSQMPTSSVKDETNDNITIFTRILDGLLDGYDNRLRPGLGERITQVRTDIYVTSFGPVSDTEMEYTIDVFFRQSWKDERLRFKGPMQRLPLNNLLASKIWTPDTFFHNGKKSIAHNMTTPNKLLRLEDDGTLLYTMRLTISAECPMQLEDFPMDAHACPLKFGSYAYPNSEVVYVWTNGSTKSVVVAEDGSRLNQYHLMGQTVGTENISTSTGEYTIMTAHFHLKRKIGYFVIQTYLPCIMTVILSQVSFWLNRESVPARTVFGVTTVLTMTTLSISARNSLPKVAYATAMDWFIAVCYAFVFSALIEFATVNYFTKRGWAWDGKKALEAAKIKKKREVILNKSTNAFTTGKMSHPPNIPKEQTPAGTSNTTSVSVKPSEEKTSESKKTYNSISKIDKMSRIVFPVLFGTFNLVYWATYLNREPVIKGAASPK

[2] = biological target: T2, GABA-A receptor; alpha-2/beta-3/gamma-2 (Homo sapiens, UniProt P18507+P28472+P47869); test: Binding affinity to human gamma-amino butyric-acid A receptor alpha-2-beta-3-gamma-2, using a [3H]-Ro- 15-1788 radioligand; type: protein-complex assay
T2 sequence (P18507 whole entry): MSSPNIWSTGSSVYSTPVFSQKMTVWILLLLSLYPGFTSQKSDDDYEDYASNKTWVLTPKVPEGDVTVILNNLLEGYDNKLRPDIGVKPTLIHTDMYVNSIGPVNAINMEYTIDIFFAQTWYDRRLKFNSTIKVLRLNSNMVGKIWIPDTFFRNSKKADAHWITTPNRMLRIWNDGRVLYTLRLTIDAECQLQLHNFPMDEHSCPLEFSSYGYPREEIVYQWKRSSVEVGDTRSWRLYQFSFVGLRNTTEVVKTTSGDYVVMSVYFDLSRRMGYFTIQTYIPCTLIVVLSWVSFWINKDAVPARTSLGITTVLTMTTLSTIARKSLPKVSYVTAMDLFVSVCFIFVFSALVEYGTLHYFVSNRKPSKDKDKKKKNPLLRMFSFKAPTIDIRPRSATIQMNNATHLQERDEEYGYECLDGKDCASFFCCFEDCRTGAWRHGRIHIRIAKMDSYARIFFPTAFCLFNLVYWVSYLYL
T2 sequence (P28472 whole entry): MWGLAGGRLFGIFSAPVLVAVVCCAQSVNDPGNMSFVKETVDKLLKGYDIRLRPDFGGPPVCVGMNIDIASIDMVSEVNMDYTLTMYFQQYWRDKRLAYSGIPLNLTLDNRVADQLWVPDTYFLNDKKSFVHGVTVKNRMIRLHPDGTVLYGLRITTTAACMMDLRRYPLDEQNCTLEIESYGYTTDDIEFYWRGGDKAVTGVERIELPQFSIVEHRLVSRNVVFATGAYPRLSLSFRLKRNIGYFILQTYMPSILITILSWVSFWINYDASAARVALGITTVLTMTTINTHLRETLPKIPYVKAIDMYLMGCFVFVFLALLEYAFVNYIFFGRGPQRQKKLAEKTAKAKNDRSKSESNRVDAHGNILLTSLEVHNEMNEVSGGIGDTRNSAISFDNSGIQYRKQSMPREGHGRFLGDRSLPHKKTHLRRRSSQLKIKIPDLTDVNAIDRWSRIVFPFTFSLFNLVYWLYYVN
T2 sequence (P47869 whole entry): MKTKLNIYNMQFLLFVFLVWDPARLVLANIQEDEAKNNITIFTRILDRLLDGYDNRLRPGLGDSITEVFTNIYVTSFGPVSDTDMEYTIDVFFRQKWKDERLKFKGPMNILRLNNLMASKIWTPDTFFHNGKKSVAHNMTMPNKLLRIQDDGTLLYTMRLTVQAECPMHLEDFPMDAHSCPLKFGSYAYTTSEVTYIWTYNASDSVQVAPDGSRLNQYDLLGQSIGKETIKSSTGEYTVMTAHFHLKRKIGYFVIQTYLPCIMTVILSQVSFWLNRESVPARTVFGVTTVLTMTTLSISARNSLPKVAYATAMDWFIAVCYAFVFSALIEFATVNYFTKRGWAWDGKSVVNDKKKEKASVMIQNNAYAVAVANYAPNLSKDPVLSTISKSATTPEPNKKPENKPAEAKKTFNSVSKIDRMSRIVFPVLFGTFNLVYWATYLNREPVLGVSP
Summary of the method: (§1)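 Displacement of [3H]Ro 15-1788 binding from harvested L(tk-) cells stably expressing human recombinant GABA-A receptors with β3 and γ2 subunits plus α1, α2, α3 or α5. […] Ki given as geometric mean ± SEM of three independent determinations.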

[3] = biological target: T3, GABA-A receptor; alpha-1/beta-3/gamma-2 (Homo sapiens, UniProt P14867+P18507+P28472); test: Binding affinity to human gamma-aminobutyric-acid A receptor alpha-1-beta-3-gamma-2, determined using [3H]-Ro- 15-1788 radioligand; type: protein-complex assay; summary of the method: as §1
T3 sequence (P14867 whole entry): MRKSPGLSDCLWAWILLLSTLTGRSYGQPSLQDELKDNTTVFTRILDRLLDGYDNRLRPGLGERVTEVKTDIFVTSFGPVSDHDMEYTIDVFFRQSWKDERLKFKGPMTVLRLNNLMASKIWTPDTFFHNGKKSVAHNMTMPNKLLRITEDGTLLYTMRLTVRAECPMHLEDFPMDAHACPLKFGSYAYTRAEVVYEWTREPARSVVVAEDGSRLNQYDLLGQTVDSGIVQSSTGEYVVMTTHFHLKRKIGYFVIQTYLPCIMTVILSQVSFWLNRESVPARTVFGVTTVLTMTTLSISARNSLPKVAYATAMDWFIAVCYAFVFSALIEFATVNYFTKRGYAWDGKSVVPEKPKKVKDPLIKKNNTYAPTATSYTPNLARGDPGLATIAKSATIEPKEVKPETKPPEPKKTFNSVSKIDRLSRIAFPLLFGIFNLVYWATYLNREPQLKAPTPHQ
T3 sequence (P18507 whole entry): T2 sequence (P18507 whole entry)
T3 sequence (P28472 whole entry): T2 sequence (P28472 whole entry)

[4] = biological target: T4, GABA-A receptor; alpha-3/beta-3/gamma-2 (Homo sapiens, UniProt P18507+P28472+P34903); test: Binding affinity to human gamma-amino butyric-acid A receptor alpha-3-beta-3-gamma-2, using a [3H]-Ro- 15-1788 radioligand; type: protein-complex assay; summary of the method: as §1
T4 sequence (P18507 whole entry): T2 sequence (P18507 whole entry)
T4 sequence (P28472 whole entry): T2 sequence (P28472 whole entry)
T4 sequence (P34903 whole entry): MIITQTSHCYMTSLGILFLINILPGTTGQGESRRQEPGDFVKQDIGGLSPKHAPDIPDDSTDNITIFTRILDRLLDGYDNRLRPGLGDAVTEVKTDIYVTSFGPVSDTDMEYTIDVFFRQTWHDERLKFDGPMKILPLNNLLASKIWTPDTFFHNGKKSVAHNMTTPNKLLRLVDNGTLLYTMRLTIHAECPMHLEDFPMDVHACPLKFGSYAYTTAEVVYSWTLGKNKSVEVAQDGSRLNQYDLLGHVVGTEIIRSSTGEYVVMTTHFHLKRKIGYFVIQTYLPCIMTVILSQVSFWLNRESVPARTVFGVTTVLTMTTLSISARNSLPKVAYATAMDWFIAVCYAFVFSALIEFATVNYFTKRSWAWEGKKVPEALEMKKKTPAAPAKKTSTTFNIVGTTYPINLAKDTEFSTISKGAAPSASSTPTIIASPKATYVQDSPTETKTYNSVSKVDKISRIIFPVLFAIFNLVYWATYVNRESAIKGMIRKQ

[5] = biological target: T5, GABA-A receptor; alpha-5/beta-3/gamma-2 (Homo sapiens, UniProt P18507+P28472+P31644); test: Binding affinity to human GABA A alpha-5-beta-3-gamma-2 receptor, using a [3H]-Ro- 15-1788 radioligand; type: protein-complex assay; summary of the method: as §1
T5 sequence (P18507 whole entry): T2 sequence (P18507 whole entry)
T5 sequence (P28472 whole entry): T2 sequence (P28472 whole entry)
T5 sequence (P31644 whole entry): T1 sequence (whole entry)

[6] = biological target: GABA-A receptor; alpha-5/beta-3/gamma-2 (Homo sapiens) (UniProt P18507+P28472+P31644); test: Efficacy for GABA-A receptor alpha-5-beta-3-gamma-2 subunits expressed in Xenopus laevis oocytes by two-electrode voltage clamp recording; type: cell-based; details: Oocyte
Summary of the method: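 Two-electrode voltage clamp on Xenopus laevis oocytes injected with human α5β3γ2 cDNA, recorded 2-4 days after injection. Expression checked with 3 mM GABA; oocytes with currents <0.3 μA rejected. A GABA EC20 was determined per oocyte. Compound applied at a single concentration near 100× Ki. Efficacy (%) = (current with compound/control EC20 current × 100) − 100.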

SMILES | Selectivity [1] | Ki [2] | Ki [3] | Ki [4] | Ki [5] | Efficacy [6]
CC1(C)CC(=O)c2c(Sc3cccs3)sc(-c3cc[nH]n3)c2C1 | 8 | 7.6 nM | 10 nM | 18 nM | 2.4 nM | –
CC1(C)CC(=O)c2c(SCCCO)sc(-c3cc[nH]n3)c2C1 | 13 | 46 nM | 60 nM | 50 nM | 4.7 nM | –
CCCSc1sc(-c2cc[nH]n2)c2c1C(=O)CC(C)(C)C2 | 9 | 28 nM | 22 nM | 41 nM | 4.6 nM | –
CNc1sc(-c2cc[nH]n2)c2c1C(=O)CC(C)(C)C2 | > 2 | > 300 nM | > 300 nM | > 300 nM | 132 nM | –
CSc1sc(-c2ccc[nH]2)c2c1C(=O)CC(C)(C)C2 | > 4 | > 300 nM | > 300 nM | > 300 nM | 85 nM | –
CSc1sc(-c2ccccn2)c2c1C(=O)CC(C)(C)C2 | 26 | – | – | – | – | -31
CCc1sc(-c2cc[nH]n2)c2c1C(=O)CC(C)(C)C2 | 22 | 162 nM | 211 nM | 240 nM | 11 nM | –
CSc1sc(-c2ncn(C)n2)c2c1C(=O)CC(C)(C)C2 | 14 | 49 nM | 267 nM | 102 nM | 19 nM | –
CC1(C)CC(=O)c2c(Sc3nccs3)sc(-c3nccs3)c2C1 | 28 | 39 nM | 24 nM | 28 nM | 1.4 nM | -5
CC1(C)CC(=O)c2c(SC(C)(C)C)sc(-c3cc[nH]n3)c2C1 | > 2 | > 300 nM | > 300 nM | > 300 nM | 170 nM | –
CSc1sc(-c2cncs2)c2c1C(=O)CC(C)(C)C2 | 12 | 161 nM | 175 nM | 159 nM | 15 nM | –
CSc1sc(-c2nc(C)no2)c2c1C(=O)CC(C)(C)C2 | > 8 | > 300 nM | > 300 nM | 185 nM | 37 nM | –
CC1(C)CC(=O)c2c(Sc3nccs3)sc(-c3cc[nH]n3)c2C1 | 34 | 19 nM | 4.3 nM | 48 nM | 1.4 nM | -7
COc1sc(-c2cc[nH]n2)c2c1C(=O)CC(C)(C)C2 | > 5 | > 300 nM | > 300 nM | > 300 nM | 67 nM | –
CSc1sc(-c2nccs2)c2c1C(=O)CC(C)(C)C2 | 28 | – | – | – | – | -24
CC(C)Nc1sc(-c2cc[nH]n2)c2c1C(=O)CC(C)(C)C2 | 22 | 44 nM | 72 nM | 87 nM | 3.9 nM | -2
CC(C)Oc1sc(-c2cc[nH]n2)c2c1C(=O)CC(C)(C)C2 | 18 | 182 nM | 119 nM | 69 nM | 15 nM | –
CSc1sc(-c2cc[nH]n2)c2c1C(=O)CC(C)(C)C2 | 13 | – | – | – | – | -3
CC1(C)CC(=O)c2csc(-c3cc[nH]n3)c2C1 | – | > 300 nM | > 300 nM | > 300 nM | > 300 nM | –
CC1(C)CC(=O)c2c(SCCCO)sc(-c3nccs3)c2C1 | 17 | 48 nM | 79 nM | 48 nM | 4.7 nM | 25
CCCCSc1sc(-c2cc[nH]n2)c2c1C(=O)CC(C)(C)C2 | 10 | 184 nM | 57 nM | 182 nM | 18 nM | –
CC1(C)CC(=O)c2c(SCCO)sc(-c3ccccn3)c2C1 | 20 | – | – | – | – | -39
CSc1sc(-c2ccncc2)c2c1C(=O)CC(C)(C)C2 | 19 | – | – | – | – | -20
CC1(C)CC(=O)c2c(NCCO)sc(-c3cc[nH]n3)c2C1 | > 4 | > 300 nM | > 300 nM | > 300 nM | 78 nM | –
CSc1sc(-c2cccnc2)c2c1C(=O)CC(C)(C)C2 | 28 | – | – | – | – | -40
CSc1sc(-c2ccccc2)c2c1C(=O)CC(C)(C)C2 | – | > 300 nM | > 300 nM | > 300 nM | > 300 nM | –
